Laboratory results taken from ChEMBL document CHEMBL3414544, “PAINS in the assay: chemical mechanisms of assay interference and promiscuous enzymatic inhibition observed during a sulfhydryl-scavenging HTS” (J Med Chem, 2015).
The source made the active and inactive calls. Unless noted, the calls are words filed in the database; no cut-off is given here.

Columns and labels:
[1] = target: Histone acetyltransferase GCN5 (Saccharomyces cerevisiae S288c, UniProt Q03330); experiment: Inhibition of yeast histone acetyltransferase Gcn5-Ada2-Ada3 complex using tetramer and [3H]-acetyl-CoA assessed as acetate incorporation after 30 mins by liquid scintillation counting; details: read-out: IC50
Chain of Histone acetyltransferase GCN5 (Q03330 whole entry): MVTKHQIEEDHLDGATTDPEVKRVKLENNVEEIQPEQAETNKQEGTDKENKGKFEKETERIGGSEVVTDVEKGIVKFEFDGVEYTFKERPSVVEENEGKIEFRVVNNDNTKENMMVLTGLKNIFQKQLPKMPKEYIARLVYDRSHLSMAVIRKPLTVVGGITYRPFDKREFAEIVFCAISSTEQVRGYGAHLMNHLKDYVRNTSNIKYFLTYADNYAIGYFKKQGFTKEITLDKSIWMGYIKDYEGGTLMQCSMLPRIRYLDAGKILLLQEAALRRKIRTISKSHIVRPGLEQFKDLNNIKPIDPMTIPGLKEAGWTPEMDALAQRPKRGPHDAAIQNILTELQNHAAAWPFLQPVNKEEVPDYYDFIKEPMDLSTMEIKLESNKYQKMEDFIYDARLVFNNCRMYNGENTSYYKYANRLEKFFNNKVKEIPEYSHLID

[2] = target: T1, Histone acetyltransferase RTT109 (Saccharomyces cerevisiae (strain ATCC 204508 / S288c) (Baker's yeast), UniProt Q07794); experiment: Inhibition of Vps75-stimulated recombinant Saccharomyces cerevisiae histone acetyltransferase Rtt109 using [3H]-acetyl-CoA assessed as acetate incorporation after 30 mins by liquid scintillation counting; details: read-out: IC50
T1 sequence (Q07794 whole entry): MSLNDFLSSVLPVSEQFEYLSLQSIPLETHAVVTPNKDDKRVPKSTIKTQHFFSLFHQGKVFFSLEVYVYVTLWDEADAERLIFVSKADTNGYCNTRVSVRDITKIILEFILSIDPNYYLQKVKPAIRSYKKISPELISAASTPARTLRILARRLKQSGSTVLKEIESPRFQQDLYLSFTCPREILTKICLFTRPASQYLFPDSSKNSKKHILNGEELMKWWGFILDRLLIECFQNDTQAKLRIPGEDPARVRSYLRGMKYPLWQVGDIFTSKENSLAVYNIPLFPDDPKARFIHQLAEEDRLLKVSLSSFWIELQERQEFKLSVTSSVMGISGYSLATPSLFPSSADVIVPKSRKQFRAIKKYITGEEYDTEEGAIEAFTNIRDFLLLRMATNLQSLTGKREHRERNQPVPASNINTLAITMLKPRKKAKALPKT

[3] = Chemical stability of the compound in HTS buffer assessed as GSH adduct formation measured as retention time after 15 mins by UPLC-MS analysis; assay type: physicochemical; details: 0.25 h
In short: (§1)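 Compound (typically 0.5 mM final) incubated in HTS buffer (pH 8.0) for 5, 15 or 30 min, then reduced glutathione added (2 equiv per 1 equiv compound); aliquots analysed by UPLC–MS (BEH C18 column, ELS and 254 nm traces) 5 min after GSH addition, and the same sample re-analysed 15 min later. HTS-like conditions but 5% DMSO, no detergent.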

[4] = target: T1, Histone acetyltransferase RTT109; experiment: Inhibition of Vps75-stimulated recombinant Saccharomyces cerevisiae histone acetyltransferase Rtt109 using Asf1-dH3-H4 as substrate assessed as coenzyme A production after 45 mins by CPM based HTS assay
In short: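 Recombinant Rtt109–Vps75 at 50 nM, with Asf1–dH3–H4 as substrate and acetyl-CoA as acetyl donor. Buffer contained freshly prepared 0.01% Triton X-100. The CoA product was detected by fluorescence of its CPM adduct. Plates had Z′ ≥0.5. IC50 came from a four-parameter variable-slope fit.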

[5] = Chemical stability of the compound in HTS buffer assessed as GSH adduct formation measured as retention time after 5 mins by UPLC-MS analysis; assay type: physicochemical; in short: as §1
[6] = Fluorescence quenching in HTS buffer with […] CoA assessed as fluorescence signal reduction at 10 uM after 10 mins; assay type: physicochemical
[7] = Fluorescence quenching in HTS buffer assessed as fluorescence signal reduction at 10 uM after 10 mins; assay type: physicochemical
[8] = target: T2, Histone acetyltransferase RTT109 (Saccharomyces cerevisiae (strain ATCC 204508 / S288c) (Baker's yeast)) (UniProt Q07794); experiment: Inhibition of Vps75-stimulated recombinant Saccharomyces cerevisiae histone acetyltransferase Rtt109 assessed as H3K56 acetylated product at […] after 45 mins by Slot bolt inhibiton assay
T2 sequence (whole entry): T1 sequence (Q07794 whole entry)

[9] = Fluorescence quenching assessed as fluorescence signal reduction at 10 uM after 10 mins; assay type: physicochemical
In short: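 CPM (20 μM final) and CoA (5 μM final) reacted to completion in assay buffer (stable plateau, usually ~5 min); adduct solution added to wells preplated with compound; shaken 5 min, equilibrated 5 min at room temperature; fluorescence intensity read as percent signal reduction versus DMSO controls. Flagged as quencher at >20% signal reduction at 10 μM final compound.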

[10] = target: T3, Histone acetyltransferase p300 (Homo sapiens, UniProt Q09472); experiment: Inhibition of recombinant histone acetyltransferase p300 (unknown origin) using dH3-H4 tetramer and [3H]-acetyl-CoA assessed as acetate incorporation […] by liquid scintillation counting; details: read-out: IC50
T3 sequence (Q09472 whole entry): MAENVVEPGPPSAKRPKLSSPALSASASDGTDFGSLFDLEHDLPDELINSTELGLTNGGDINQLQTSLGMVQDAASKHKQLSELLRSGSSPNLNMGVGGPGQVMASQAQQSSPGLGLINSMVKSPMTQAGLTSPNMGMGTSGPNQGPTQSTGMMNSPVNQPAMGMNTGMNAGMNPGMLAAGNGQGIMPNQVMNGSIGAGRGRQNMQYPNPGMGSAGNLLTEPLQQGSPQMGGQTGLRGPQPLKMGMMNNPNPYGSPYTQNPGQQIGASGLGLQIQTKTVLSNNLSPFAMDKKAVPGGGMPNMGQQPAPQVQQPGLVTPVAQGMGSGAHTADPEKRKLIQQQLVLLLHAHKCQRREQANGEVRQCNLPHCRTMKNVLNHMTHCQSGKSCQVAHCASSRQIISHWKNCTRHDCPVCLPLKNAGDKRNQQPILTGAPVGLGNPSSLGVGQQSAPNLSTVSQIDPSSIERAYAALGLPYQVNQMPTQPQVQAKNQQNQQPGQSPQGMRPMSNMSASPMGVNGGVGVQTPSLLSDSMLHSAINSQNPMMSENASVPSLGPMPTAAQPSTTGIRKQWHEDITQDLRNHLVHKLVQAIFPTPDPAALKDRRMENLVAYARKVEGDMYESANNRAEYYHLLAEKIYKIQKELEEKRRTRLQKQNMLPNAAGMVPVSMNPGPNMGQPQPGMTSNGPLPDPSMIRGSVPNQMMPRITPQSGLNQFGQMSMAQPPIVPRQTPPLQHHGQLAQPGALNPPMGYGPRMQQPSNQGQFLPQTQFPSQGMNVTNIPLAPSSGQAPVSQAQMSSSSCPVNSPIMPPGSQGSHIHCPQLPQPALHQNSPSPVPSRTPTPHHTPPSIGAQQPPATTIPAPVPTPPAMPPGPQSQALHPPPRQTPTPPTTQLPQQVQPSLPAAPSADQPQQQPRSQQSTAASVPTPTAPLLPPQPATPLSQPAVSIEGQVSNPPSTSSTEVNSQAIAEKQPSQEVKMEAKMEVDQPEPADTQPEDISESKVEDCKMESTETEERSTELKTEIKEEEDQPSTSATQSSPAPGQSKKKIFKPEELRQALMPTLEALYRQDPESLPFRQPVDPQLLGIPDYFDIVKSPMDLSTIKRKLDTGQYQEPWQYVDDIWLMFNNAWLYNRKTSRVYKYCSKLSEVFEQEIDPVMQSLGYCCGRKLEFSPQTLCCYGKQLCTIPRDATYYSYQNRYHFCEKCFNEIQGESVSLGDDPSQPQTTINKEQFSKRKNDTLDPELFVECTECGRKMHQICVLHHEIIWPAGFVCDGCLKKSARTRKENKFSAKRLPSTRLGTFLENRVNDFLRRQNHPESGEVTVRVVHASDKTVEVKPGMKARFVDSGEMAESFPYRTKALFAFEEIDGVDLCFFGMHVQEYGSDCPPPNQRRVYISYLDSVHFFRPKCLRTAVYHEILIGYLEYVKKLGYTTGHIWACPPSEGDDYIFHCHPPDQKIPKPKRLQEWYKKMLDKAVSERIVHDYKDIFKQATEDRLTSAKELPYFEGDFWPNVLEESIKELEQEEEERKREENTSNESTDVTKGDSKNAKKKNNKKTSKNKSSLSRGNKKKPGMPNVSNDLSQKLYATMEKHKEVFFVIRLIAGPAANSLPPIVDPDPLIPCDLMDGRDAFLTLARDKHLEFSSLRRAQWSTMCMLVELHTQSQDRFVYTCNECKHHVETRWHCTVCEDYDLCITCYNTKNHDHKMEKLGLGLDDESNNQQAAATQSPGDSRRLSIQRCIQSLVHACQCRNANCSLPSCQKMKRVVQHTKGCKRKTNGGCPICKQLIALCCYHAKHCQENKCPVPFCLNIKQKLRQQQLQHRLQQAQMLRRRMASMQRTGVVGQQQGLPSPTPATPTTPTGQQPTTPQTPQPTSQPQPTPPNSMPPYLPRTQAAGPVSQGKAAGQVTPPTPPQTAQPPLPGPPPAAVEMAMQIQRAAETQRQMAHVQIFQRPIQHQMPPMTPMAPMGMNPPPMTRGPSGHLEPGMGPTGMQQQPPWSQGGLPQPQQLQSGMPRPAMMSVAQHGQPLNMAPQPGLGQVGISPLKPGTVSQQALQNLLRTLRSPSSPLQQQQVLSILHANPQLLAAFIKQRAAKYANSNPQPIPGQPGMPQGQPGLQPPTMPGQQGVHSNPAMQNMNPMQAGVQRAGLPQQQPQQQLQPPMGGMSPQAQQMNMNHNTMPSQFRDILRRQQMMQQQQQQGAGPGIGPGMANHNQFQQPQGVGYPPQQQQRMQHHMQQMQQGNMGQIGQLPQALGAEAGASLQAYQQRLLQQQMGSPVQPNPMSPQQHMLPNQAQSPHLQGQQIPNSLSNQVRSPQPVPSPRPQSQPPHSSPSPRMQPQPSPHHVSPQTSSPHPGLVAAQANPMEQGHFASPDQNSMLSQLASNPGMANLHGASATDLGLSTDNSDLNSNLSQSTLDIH

[11] = target: T3, Histone acetyltransferase p300; experiment: Inhibition of recombinant histone acetyltransferase p300 (unknown origin) using dH3-H4 tetramer and [3H]-acetyl-CoA assessed as acetate incorporation after 5 mins by liquid scintillation counting in presence of 1 mM DTT
[12] = Fluorescence quenching in HTS buffer with 20 uM 7-diethylamino-3-(4'-maleimidyl-phenyl)-4-methylcoumarin assessed as fluorescence signal reduction at 10 uM after 10 mins; assay type: physicochemical
[13] = target: T2, Histone acetyltransferase RTT109 (Saccharomyces cerevisiae (strain ATCC 204508 / S288c) (Baker's yeast)); experiment: Inhibition of Vps75-stimulated recombinant Saccharomyces cerevisiae histone acetyltransferase Rtt109 using [3H]-acetyl-CoA assessed as acetate incorporation […] by liquid scintillation counting in presence of 1 mM DTT
[14] = target: T2, Histone acetyltransferase RTT109 (Saccharomyces cerevisiae (strain ATCC 204508 / S288c) (Baker's yeast)); experiment: Inhibition of Vps75-stimulated recombinant Saccharomyces cerevisiae histone acetyltransferase Rtt109 assessed as H3K27 acetylated product at […] after 45 mins by Slot bolt inhibiton assay
[15] = target: Histone acetyltransferase GCN5 (Saccharomyces cerevisiae S288c) (UniProt Q03330); experiment: Inhibition of yeast histone acetyltransferase Gcn5-Ada2-Ada3 complex using tetramer and [3H]-acetyl-CoA assessed as acetate incorporation […] by liquid scintillation counting in presence of 1 mM DTT
Chain of Histone acetyltransferase GCN5 (Saccharomyces cerevisiae S288c) (Q03330 whole entry): as the sequence (Q03330 whole entry) above

[16] = Chemical stability of the compound in HTS buffer assessed as GSH adduct formation by UPLC-MS analysis; assay type: physicochemical; in short: as §1
[17] = target: T4, Lupus La protein (Homo sapiens) (UniProt P05455); experiment: Induction of thiol reactivity with La protein (unknown origin) using […] assessed as protein reactivity by ALARM NMR
T4 sequence (whole entry): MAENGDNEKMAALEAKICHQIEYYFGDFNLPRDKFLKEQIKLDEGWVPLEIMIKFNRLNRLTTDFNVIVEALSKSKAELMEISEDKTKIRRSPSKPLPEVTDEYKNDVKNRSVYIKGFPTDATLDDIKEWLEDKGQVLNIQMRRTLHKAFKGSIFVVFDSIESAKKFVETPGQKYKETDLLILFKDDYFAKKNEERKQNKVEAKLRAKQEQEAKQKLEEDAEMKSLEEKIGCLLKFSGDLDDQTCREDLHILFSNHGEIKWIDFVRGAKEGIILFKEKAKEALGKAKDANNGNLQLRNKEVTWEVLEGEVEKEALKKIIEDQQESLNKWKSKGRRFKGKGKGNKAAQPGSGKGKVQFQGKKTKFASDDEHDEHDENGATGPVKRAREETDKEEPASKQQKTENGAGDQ
In short: (§2)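 ALARM NMR with recombinant La antigen expressed in E. coli Rosetta, 15N-labelled and 13C-labelled at Leu/Ile δ-methyl and Val γ-methyl groups; protein pre-reduced with 20 mM DTT then dialysed DTT-free under N2.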

[18] = target: T4, Lupus La protein (Homo sapiens); experiment: Induction of thiol reactivity with La protein (unknown origin) using […] assessed as protein reactivity by ALARM NMR in presence of 20 mM DTT; in short: as §2

Compound	IC50 [1]	IC50 [2]	Retention_time [3]	IC50 ([4]; read-out: IC50)	Retention_time [5]	Activity [6]	Activity [7]	Activity [8]	Activity [9]	IC50 [10]	Activity [11]	Activity [12]	Activity [13]	Activity [14]	Activity [15]	Stability [16]	Activity [17]	Activity [18]	IC50 [4]
O=S(=O)(Nc1cc(Cl)c(O)c2ccccc12)c1ccc(Br)cc1	1.2 µM	1.6 µM	3.28 min	2.5 µM	3.65 min	Not Active	Not Active	Active	Not Active	1.8 µM	Active	Not Active	Active	Active	Active				
O=[N+]([O-])c1cc(Br)c2nsnc2c1Sc1ncnc2[nH]cnc12	4.6 µM	3.9 µM		2.8 µM		Not Active	Not Active	Active	Not Active	2.2 µM	Active	Not Active	Active	Active	Active	Unstable	Active	inactive	
O=C(O)CCSc1cc(NS(=O)(=O)c2ccc(Br)cc2)c2ccccc2c1O	0.65 µM	0.52 µM	3.28 min		3.67 min	Not Active	Not Active		Not Active	1 µM	Active	Active			Active		Active	inactive	Not Active
O=C(O)c1ccc(-n2nnnc2SC2=CS(=O)(=O)c3ccccc32)cc1	11 µM	15 µM		8.8 µM		Not Active	Not Active	Active	Not Active	7.5 µM	Active	Not Active	Active	Active	Active	Unstable	Active	inactive	
O=S(=O)(Nc1cc(Sc2nc[nH]n2)c(O)c2ccccc12)c1ccc2ccccc2c1	2.5 µM		3.28 min		3.69 min	Not Active	Not Active		Not Active	0.51 µM		Not Active							
O=S(=O)(Nc1cc(Sc2nnnn2-c2ccccc2)c(O)c2ccccc12)c1ccccc1			3.28 min		3.4 min	Not Active	Not Active	Active	Not Active	3.1 µM	Active	Not Active	Active	Active	Active				
O=C(O)CSc1cc(NS(=O)(=O)c2ccc(C(=O)O)cc2)c2ccccc2c1O	1.3 µM	0.15 µM	3.28 min		3.27 min	Not Active	Not Active		Not Active	0.66 µM	Active	Active			Active				Not Active
O=C1CC(Sc2nnc(-c3ccccc3O)o2)C(=O)N1c1ccc(Br)cc1 (stereo not given)	27 µM	3.9 µM		15 µM		Not Active	Not Active	Active	Not Active	3.7 µM	Active	Not Active	Active	Active	Active	Unstable	Active	inactive	
O=S(=O)(Nc1cc(Sc2ncn[nH]2)c(O)c2ccccc12)c1ccc2ccccc2c1								Active			Active		Active	Active	Active		Active	inactive	
CNc1nc(-c2ccccc2)[n+](-c2ccccc2)s1.[Cl-]	7.5 µM					Not Active	Not Active	Active	Not Active	1.9 µM	Active	Not Active	Active	Active	Active	Unstable	Active	inactive	
